This note sets out measurements from ChEMBL document CHEMBL2146438, “Radiolabeled cyclosaligenyl monophosphates of 5-iodo-2'-deoxyuridine, 5-iodo-3'-fluoro-2',3'-dideoxyuridine, and 3'-fluorothymidine for molecular radiotherapy of cancer: synthesis and biological evaluation” (J Med Chem, 2012).

Series [1] is described as follows: Half life of the compound in phosphate buffer at pH 7.3. The class given is physicochemical.
Series [2] is described as follows: Chemical stability of the compound in phosphate buffer at pH 7.3. The class given is physicochemical.
The target of the next series is Cholinesterase (Homo sapiens, UniProt P06276). The series is described as follows: Inhibition of human BChE after 24 hrs by microplate reader method.
Cholinesterase, sequence (P06276 whole entry): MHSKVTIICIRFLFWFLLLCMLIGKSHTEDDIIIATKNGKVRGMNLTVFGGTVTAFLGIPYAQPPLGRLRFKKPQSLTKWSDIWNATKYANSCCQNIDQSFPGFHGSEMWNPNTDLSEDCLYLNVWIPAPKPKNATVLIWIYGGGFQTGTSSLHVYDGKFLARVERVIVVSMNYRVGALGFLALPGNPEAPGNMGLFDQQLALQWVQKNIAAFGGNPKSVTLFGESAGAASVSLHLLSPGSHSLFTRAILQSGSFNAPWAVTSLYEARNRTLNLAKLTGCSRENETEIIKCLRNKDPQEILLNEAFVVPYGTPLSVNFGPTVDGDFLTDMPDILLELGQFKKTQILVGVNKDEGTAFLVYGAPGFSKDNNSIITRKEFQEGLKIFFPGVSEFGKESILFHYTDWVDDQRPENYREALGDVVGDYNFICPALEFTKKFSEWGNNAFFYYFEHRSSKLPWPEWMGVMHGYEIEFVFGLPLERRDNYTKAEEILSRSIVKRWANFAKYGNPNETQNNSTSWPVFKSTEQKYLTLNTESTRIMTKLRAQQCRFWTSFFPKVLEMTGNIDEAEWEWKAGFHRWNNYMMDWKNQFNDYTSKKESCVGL
Series [3] concerns OVCAR-3. The series is described as follows: Cellular uptake in human OVCAR3 cells at 16.7 +/- 1.2 kBq/mL after 3 hrs by gamma counting. Format: ADME, cell-based. To be noted: ovcar-3, 3 h. In outline:
(§1)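 Time-course uptake of resolved 125I-labelled diastereomers in LS 174T (colorectal) or OVCAR-3 (ovarian) cells at the stated radioactive concentration; cell-associated radioactivity counted at each time point; mean and std dev, n = 3 per time.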

Series [4] is described as follows: Cellular uptake in human LS 174T cells at 13.6 +/- 0.4 kBq/mL after 3 hrs by gamma counting. Format: ADME, cell-based. To be noted: ls174t. An outline of the steps:
as §1

A short description of series [5]: Cellular uptake in human LS 174T cells at 17.5 +/- 0.3 kBq/mL after 3 hrs by gamma counting. Format: ADME, cell-based. The following applies: ls174t. In outline:
as §1

Series [6] in a line: Cellular uptake in human OVCAR3 cell cytoplasm assessed as per 10^3 cells after 1 hr by gamma counting. Format: ADME, cell-based. The following applies: ovcar-3, 1 h, 1 h. In outline:
(§2)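 OVCAR-3 cells incubated 1 h with 55.5 (0.04) kBq/mL 125I-labelled agent (diastereomer mixtures or resolved slow isomers); fractionated either immediately or after 24 h further growth in fresh nonradioactive medium; 125I in cytoplasm and nucleus counted as cpm/10^3 cells with std dev.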

The nature of series [7]: Cellular uptake in human OVCAR3 cell cytoplasm assessed as per 10^3 cells after 24 hrs by gamma counting. Format: ADME, cell-based. The following applies: ovcar-3, 24 h, 24 h. An outline of the steps:
as §2

Series [8] can be described thus: Cellular uptake in human OVCAR3 cell nucleus assessed as per 10^3 cells after 1 hr by gamma counting. Format: ADME, cell-based. The following applies: ovcar-3, 1 h, 1 h. In outline:
as §2

Series [9] can be described thus: Cellular uptake in human OVCAR3 cell nucleus assessed as per 10^3 cells after 24 hrs by gamma counting. The following applies: ovcar-3, 24 h, 24 h. Format: ADME, cell-based. An outline of the steps:
as §2

Series [10] is described as follows: Cellular uptake in human U87MG DNA incubated for 1 hr followed by compound wash out measured after 24 hrs by gamma counting. Format: ADME, cell-based. The following applies: u-87mg atcc. In outline: (§3)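 U-87 MG cells treated 1 h with 125I-labelled diastereomers, fractionated either immediately or after 24 h in fresh nonradioactive medium; 125I counted in cytoplasm, soluble nuclear fraction and DNA.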

A short description of series [11]: Cellular uptake in human U87MG cell nucleus incubated for 1 hr followed by compound wash out measured after 24 hrs by gamma counting. The following applies: u-87mg atcc. Format: ADME, cell-based. An outline of the steps:
as §3

Series [12] in a line: Cellular uptake in human U87MG cell cytoplasm incubated for 1 hr followed by compound wash out measured after 24 hrs by gamma counting. The following applies: u-87mg atcc. Format: ADME, cell-based. An outline of the steps: as §3
The subject of series [13] is U-87MG ATCC. The series is described as follows: Cytotoxicity against human U87MG cells at 4.76 kBq/mL assessed as cell survival incubated for 1 hr followed by compound wash out measured after 24 hrs by clonogenic assay. Format: functional, cell-based. To be noted: tested as the 125I-labelled form. An outline of the steps: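 U-87 MG cells treated 1 h with 4.76 kBq/mL 125I agent, then plated immediately or grown 24 h in fresh medium before clonogenic assay; surviving fraction relative to untreated control colonies.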

Series [14] relates to LS174T. As to the kind of experiment: Cytotoxicity against human LS 174T cells assessed as colony formation at 185 kBq/mL after 4 hrs by clonogenic assay relative to control. The class given is functional, cell-based. To be noted: tested as the 125I-labelled form. An outline of the steps:
(§4)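 LS 174T cells exposed 4 h to 185 kBq/mL 125I agent, harvested immediately and plated for clonogenic survival (relative to untreated controls); 125I retained in nuclear DNA measured as mBq/cell.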

Series [15] concerns LS174T. The series is described as follows: Cytotoxicity against human LS 174T cells assessed as incorporation of radioisotope at 185 kBq/mL after 4 hrs by gamma counting. The class given is functional, cell-based. The following applies: tested as the 125I-labelled form. In outline: as §4
Series [16] is described as follows: Cellular uptake in human LS 174T cells by gamma counting. Format: ADME, cell-based. The following applies: ls174t.
For series [17], the system named is OVCAR-3. As to the kind of experiment: Cellular uptake in human OVCAR3 cells at 35.1 +/- 0.3 kBq/mL after 3 hrs by gamma counting. Format: ADME, cell-based. To be noted: ovcar-3, 3 h. In outline:
as §1

The test system of series [18] is OVCAR-3. The series is described as follows: Cellular uptake in human OVCAR3 cells at 35.1 +/- 0.3 kBq/mL after 6 hrs by gamma counting. The class given is ADME, cell-based. To be noted: ovcar-3, 6 h. In outline: (§5)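 Time-course uptake in LS 174T or OVCAR-3 cells at 35.1±0.3 kBq/mL, continued to 6 h; cell-associated 125I counted; mean and std dev, n = 3 per time.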

Series [19] is described as follows: Cellular uptake in human LS 174T cells at 35.1 +/- 0.3 kBq/mL after 6 hrs by gamma counting. The class given is ADME, cell-based. To be noted: ls174t. In outline: as §5
Series [20] in a line: Cellular uptake in human LS 174T cells at 35.1 +/- 0.3 kBq/mL after 3 hrs by gamma counting. The following applies: ls174t. Format: ADME, cell-based. An outline of the steps: as §1
For series [21], the system named is Nucleic Acid. The series is described as follows: Binding affinity to human U87MG cell DNA at 19.6 kBq/mL after 40 hrs by gamma counting. Format: nucleic-acid assay. To be noted: U-87MG ATCC, tested as the 125I-labelled form. An outline of the steps:
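U-87 MG cells incubated 40 h with 19.6 kBq/mL 125I-labelled agent; 125I in DNA measured (genomic tips DNA isolation), expressed as mBq 125I/cell.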

Series [22] has as its system Nucleic Acid. The series is described as follows: Binding affinity to human U87MG cell DNA at 185 kBq/mL after 120 hrs by gamma counting. Format: nucleic-acid assay. The following applies: U-87MG ATCC, tested as the 125I-labelled form. An outline of the steps: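 U-87 MG glioblastoma cells exposed continuously to 185 kBq/mL 125I-labelled agent for 120 h; DNA isolated and DNA-associated 125I counted.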

Series [23] relates to Nucleic Acid. The series is described as follows: Binding affinity to human U87MG cell DNA at 27.3 kBq/mL incubated for 24 hrs followed by compound wash out measured after 144 hrs by gamma counting. The class given is nucleic-acid assay. The following applies: U-87MG ATCC, tested as the 125I-labelled form. In outline:
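U-87 MG cells treated 24 h with 27.3 kBq/mL 125I-labelled agent, then grown a further 144 h in fresh medium; 125I retained in DNA counted.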

For series [24], the system named is U-87MG ATCC. The series is described as follows: Cytotoxicity against human U87MG cells assessed as cell death at 18.5 kBq/mL after 8 weeks by clonogenic assay. The following applies: tested as the 125I-labelled form. Format: functional, cell-based. In outline: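 U-87 MG cells treated 24 h with increasing 125I agent concentrations, then grown in fresh medium; colony formation followed up to eight weeks versus vehicle-treated controls.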

Series [25] in a line: Cellular uptake in human LS 174T cells at 46.9 +/- 1.1 kBq/mL up to 90 mins by gamma counting. The class given is ADME, cell-based. To be noted: ls174t, 1.5 h. An outline of the steps: as §1
The test system of series [26] is OVCAR-3. The series is described as follows: Cellular uptake in human OVCAR3 cells at 46.9 +/- 1.1 kBq/mL up to 90 mins by gamma counting. Format: ADME, cell-based. The following applies: ovcar-3, 1.5 h. In outline: as §1
For series [27], the system named is OVCAR-3. The series is described as follows: Cellular uptake in human OVCAR3 cells at 46.9 +/- 1.1 kBq/mL after 90 mins by gamma counting. The following applies: ovcar-3, 1.5 h. Format: ADME, cell-based. In outline: as §1
The nature of series [28]: Cellular uptake in human LS 174T cells after 3 hrs by gamma counting. Format: ADME, cell-based. The following applies: ls174t. An outline of the steps: (§6)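 Concentration-dependent uptake: LS 174T or OVCAR-3 cells exposed to increasing concentrations of 125I-labelled diastereomers for 3 h; 131IUdR added to the medium as internal standard of proliferation; saturable uptake fitted to give Bmax as molecules/cell.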

The nature of series [29]: Cellular uptake in human LS 174T cells at 46.9 +/- 1.1 kBq/mL after 90 mins by gamma counting. Format: ADME, cell-based. To be noted: ls174t, 1.5 h. In outline: as §1
The test system of series [30] is OVCAR-3. As to the kind of experiment: Cellular uptake in human OVCAR3 cells after 3 hrs by gamma counting. The class given is ADME, cell-based. To be noted: ovcar-3, 3 h. An outline of the steps: as §6
Series [31] can be described thus: Cytotoxicity against human LS 174T cells assessed as colony formation at 114.5 kBq/mL incubated for 4 hrs measured after 21 days by clonogenic assay. The class given is functional, LS174T. In outline: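 LS 174T cells exposed 4 h to 114.5 kBq/mL 125I agent, cultured 24 h in nonradioactive medium, then harvested and plated; colonies counted after 21 days; surviving fraction = treated colonies / untreated control colonies.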

Series [32] in a line: Cellular uptake in human U87MG cells by gamma counting. To be noted: u-87mg atcc. Format: ADME, cell-based.

Activity calls are given as the source filed them. The rule behind the calls is not given here.

The molecule `CC(C)(C)c1cc(C(C)(C)C)c2c(c1F)COP(=O)(O[C@H]1C[C@H](n3cc(I)c(=O)[nH]c3=O)O[C@@H]1CO)O2` (stereo in doubt; form 2) gave a t1/2 in series [1] of 17.3 h. In [2], this molecule showed a K of 6.67 ×10⁻⁴ /min. For the same molecule, the IC50 against Cholinesterase is greater than 3 mM.
Take `CC(C)(C)c1cc(C(C)(C)C)c2c(c1F)COP(=O)(OC[C@H]1O[C@@H](n3cc([125I])c(=O)[nH]c3=O)C[C@@H]1O)O2` (some centres undefined): the Drug uptake result (in the series with OVCAR-3 [3]; in [4]) was “Active” each time.
For `CC(C)(C)c1cc(C(C)(C)C)c2c(c1F)COP(=O)(OC[C@H]1O[C@@H](n3cc([125I])c(=O)[nH]c3=O)C[C@@H]1O)O2` (stereo in doubt), the Drug uptake result in series [5] is “Active”; in series [6], 87.3 cpm; in series [7], 2.8 cpm; in series [8], 7.8 cpm; in [9] it was 91.6 cpm.
For `CC(C)(C)c1cc(C(C)(C)C)c2c(c1F)COP(=O)(OC[C@H]1O[C@@H](n3cc([125I])c(=O)[nH]c3=O)C[C@@H]1F)O2` (stereo in doubt; form 1), the Drug uptake entry in series [10], in [11] and in series [12] was “Active” in each case. This molecule also yielded a t1/2 in series [1] of 38.5 h. This molecule came in with a K in series [2] of 3.01 ×10⁻⁴ /min.
Regarding `CC(C)(C)c1cc(C(C)(C)C)c2c(c1F)COP(=O)(OC[C@H]1O[C@@H](n3cc(I)c(=O)[nH]c3=O)C[C@@H]1F)O2` (stereo in doubt), the outcome in the series with U-87MG ATCC [13] was inactive.
As for `Cc1cccc2c1OP(=O)(OC[C@H]1O[C@@H](n3cc(I)c(=O)[nH]c3=O)C[C@@H]1O)OC2` (stereo in doubt; form 4), the outcome in the series with LS174T [14] and in the series with LS174T [15] was Active.
Turning to `Cc1cccc2c1OP(=O)(OC[C@H]1O[C@@H](n3cc([125I])c(=O)[nH]c3=O)C[C@@H]1O)OC2` (stereo in doubt; form 1), the Drug uptake entry (in [16]; in the series on OVCAR-3 [17]; in the series on OVCAR-3 [18]; in series [19]; in series [20]) was “Active” throughout. Further, the t1/2 in series [1] turned out to be 21.2 h. In series [2], this molecule displayed a K of 5.44 ×10⁻⁴ /min.
As for `O=c1[nH]c(=O)n([C@H]2C[C@H](O)[C@@H](COP3(=O)OCc4ccccc4O3)O2)cc1I` (stereo in doubt; form 4), the outcome in the series on Nucleic Acid [21], in the series with Nucleic Acid [22], with Nucleic Acid [23] and in the series with U-87MG ATCC [24] was Active.
Turning to `O=c1[nH]c(=O)n([C@H]2C[C@H](O)[C@@H](COP3(=O)OCc4ccccc4O3)O2)cc1[125I]` (stereo in doubt; form 1), the Drug uptake entry in series [25] is reported as “Active”; in the series with OVCAR-3 [26] it was “Active”; in the series with OVCAR-3 [27], “Active”; in series [28] it was “Dose-dependent effect”; in series [29] it was “Active”; in the series with OVCAR-3 [30], “Dose-dependent effect”. In [32], the Drug uptake entry is recorded as “Dose-dependent effect”. Also, the t1/2 in series [1] was found to be 5.1 h. Also, the K in series [2] is listed as 2.25 ×10⁻³ /min. Besides, in series [31], the Activity is 60%.
